These results are taken from ChEMBL document CHEMBL1154095, “Separation of alpha-glucosidase-inhibitory and liver X receptor-antagonistic activities of phenethylphenyl phthalimide analogs and generation of LXRalpha-selective antagonists” (Bioorg Med Chem, 2009).

For experiment [1], the target named is Liver X receptor (LXR alpha AND LXR beta) (Homo sapiens) (UniProt Q13133+P55055). The experiment in a line: Selectivity ratio of IC50 for human LXRbeta over IC50 for human LXRalpha. In kind it is protein assay.
Experiment [2] is described as follows: Inhibition of Saccharomyces sp. alpha-glucosidase assessed as p-nitrophenol release. The essentials:
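Yeast alpha-glucosidase at 0.2 mU/mL in 10 mM phosphate buffer pH 7.0 was preincubated with compound (1% v/v DMSO final) for 10 min at 37 °C. pNPG substrate (final 0.2 mM) was then added and incubated 10 min at 37 °C. The reaction was basified with Na2CO3, and released p-nitrophenol was read at A405. Triplicates, repeated at least twice, normalized averages, IC50.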

The target in experiment [3] is T1, Oxysterols receptor LXR-alpha (Homo sapiens, UniProt Q13133).
T1 sequence (Q13133 whole entry): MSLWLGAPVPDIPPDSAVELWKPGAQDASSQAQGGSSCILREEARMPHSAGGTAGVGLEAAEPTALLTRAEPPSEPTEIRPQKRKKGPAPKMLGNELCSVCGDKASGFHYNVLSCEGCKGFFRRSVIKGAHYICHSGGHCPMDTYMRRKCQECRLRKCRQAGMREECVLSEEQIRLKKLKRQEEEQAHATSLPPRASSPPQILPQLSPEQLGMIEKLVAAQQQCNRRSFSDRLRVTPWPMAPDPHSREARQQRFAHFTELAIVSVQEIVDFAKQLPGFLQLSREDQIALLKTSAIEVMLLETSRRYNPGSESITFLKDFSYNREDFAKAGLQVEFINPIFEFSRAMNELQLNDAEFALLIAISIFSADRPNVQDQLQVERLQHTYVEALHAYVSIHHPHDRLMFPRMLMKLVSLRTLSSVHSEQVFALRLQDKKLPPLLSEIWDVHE
The experiment in a line: Antagonist activity at human LXRalpha expressed in HEK293 cells assessed as inhibition of beta-galactosidase activity by luciferase reporter gene assay. It is filed as functional, cell-based. Background: Reporter assays use an easily measured gene product as a stand-in for the process of interest.

The target of experiment [4] is T2, Oxysterols receptor LXR-beta (Homo sapiens, UniProt P55055).
T2 sequence (P55055 whole entry): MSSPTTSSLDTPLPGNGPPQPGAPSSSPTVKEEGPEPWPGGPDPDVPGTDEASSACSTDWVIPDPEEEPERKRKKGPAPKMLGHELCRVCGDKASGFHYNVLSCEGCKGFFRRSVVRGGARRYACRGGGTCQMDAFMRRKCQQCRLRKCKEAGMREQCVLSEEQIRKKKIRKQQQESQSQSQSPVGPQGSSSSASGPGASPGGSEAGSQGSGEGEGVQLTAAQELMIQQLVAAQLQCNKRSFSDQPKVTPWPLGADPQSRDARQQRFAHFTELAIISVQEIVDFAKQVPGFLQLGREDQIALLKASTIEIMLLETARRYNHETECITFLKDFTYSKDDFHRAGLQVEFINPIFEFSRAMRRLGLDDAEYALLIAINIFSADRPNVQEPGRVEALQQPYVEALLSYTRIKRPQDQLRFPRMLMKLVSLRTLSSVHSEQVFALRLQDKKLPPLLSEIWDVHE
Kind of experiment: Antagonist activity at human LXRbeta expressed in HEK293 cells assessed as inhibition of beta-galactosidase activity by luciferase reporter gene assay. It is filed as functional, cell-based.

The next experiment deals with Saccharomyces sp. Kind of experiment: Inhibition of Saccharomyces sp. alpha-glucosidase by non-competitive Lineweaver-Burke analysis.

Activity calls are given as the source filed them. The calls are words filed in the database; no cut-off is given here.

As a reminder, the IC50 is the concentration needed to halve the response being measured. Take `COc1ccc(CCc2ccc(N3C(=O)c4ccccc4C3=O)cc2)cc1`: the Selectivity Index in experiment [1] was > 150. Also, the half-maximal inhibitory concentration (IC50) in experiment [2] was > 100 µM; in experiment [3], 0.2 µM; in experiment [4] it was > 30 µM.
On to `COc1ccc(/C=C/c2ccc(N3C(=O)c4ccccc4C3=O)cc2)cc1OC`, for which the results for the half-maximal inhibitory concentration (IC50) in experiment [2], in experiment [3] and in experiment [4] were > 100 µM, 3.8 µM and > 30 µM, respectively.
In the same order, the values of `O=C1c2c(Cl)c(Cl)c(Cl)c(Cl)c2C(=O)N1c1ccccc1CCc1ccc(O)c(O)c1` are 20 µM, 15 µM and 17 µM.
In the same order, the values of `O=C1c2ccccc2C(=O)N1c1ccc(CCc2cccc(O)c2)cc1` are > 100 µM, 7.5 µM and > 30 µM.
In the same order, the values of `O=C1c2c(Cl)c(Cl)c(Cl)c(Cl)c2C(=O)N1c1cccc(/C=C/c2ccccc2)c1` are 31 µM, > 30 µM and > 30 µM.
On to `O=C1c2ccccc2C(=O)N1c1ccc(/C=C/c2ccccc2)cc1`, for which the concentration for half-maximal inhibition (IC50) in experiment [2] was 90 µM; in experiment [3], > 30 µM; in experiment [4] it was > 30 µM.
Regarding `O=C1c2ccccc2C(=O)N1c1ccccc1CCc1ccccc1`, in experiment [2], the half-inhibitory concentration (IC50) amounted to 16.2 µM.
For `O=C1c2ccccc2C(=O)N1c1cccc(CCc2ccc(O)c(O)c2)c1`, the results for the 50% inhibitory concentration (IC50) in experiment [2], in experiment [3] and in experiment [4] were 38 µM, 6.1 µM and 7.6 µM, respectively.
For the compound `O=C1c2c(Cl)c(Cl)c(Cl)c(Cl)c2C(=O)N1c1ccc(/C=C/c2ccccc2)cc1`, the figures for the IC50 in experiment [2], in experiment [3] and in experiment [4] were 21 µM, > 30 µM and > 30 µM, respectively.
Take `COc1ccc(CCc2ccc(N3C(=O)c4c(Cl)c(Cl)c(Cl)c(Cl)c4C3=O)cc2)cc1OC`: the IC50 was 18 µM in experiment [2], > 30 µM in experiment [3] and > 30 µM in experiment [4]. Also, the outcome in the experiment with Saccharomyces sp. was Active.
With `COc1ccc(/C=C/c2ccc(N3C(=O)c4c(Cl)c(Cl)c(Cl)c(Cl)c4C3=O)cc2)cc1OC`, the results for the IC50 in experiment [2], in experiment [3] and in experiment [4] were 40 µM, > 20 µM and 14 µM, respectively.
In the same order, the values of `O=C1c2c(Cl)c(Cl)c(Cl)c(Cl)c2C(=O)N1c1ccc(CCc2ccc(O)cc2)cc1` are 23 µM, > 30 µM and > 30 µM.
As for `O=C1c2ccccc2C(=O)N1c1ccc(CCc2ccccc2)cc1`, the half-inhibitory concentration (IC50) in experiment [2] was > 100 µM.
Turning to `COc1ccc(CCc2cccc(N3C(=O)c4c(Cl)c(Cl)c(Cl)c(Cl)c4C3=O)c2)cc1OC`, the IC50 was 83 µM in experiment [2], > 30 µM in experiment [3] and > 30 µM in experiment [4].
For `COc1ccc(CCc2cccc(N3C(=O)c4ccccc4C3=O)c2)cc1OC`, the IC50 in experiment [2] was > 100 µM; in experiment [3], > 30 µM; in experiment [4], > 30 µM.
For the compound `COc1ccc(CCc2ccc(N3C(=O)c4c(Cl)c(Cl)c(Cl)c(Cl)c4C3=O)cc2)cc1`, the IC50 in experiment [2] is > 100 µM; in experiment [3] it was 8.8 µM; in experiment [4] it was > 30 µM.
In the same order, the values of `O=C1c2c(Cl)c(Cl)c(Cl)c(Cl)c2C(=O)N1c1ccccc1CCc1ccccc1` are > 100 µM, > 3 µM and > 3 µM.
In the same order, the values of `O=C1c2ccccc2C(=O)N1c1ccc(CCc2ccc(O)cc2)cc1` are > 100 µM, 2.9 µM and > 30 µM.
In the same order, the values of `O=C1c2c(Cl)c(Cl)c(Cl)c(Cl)c2C(=O)N1c1cccc(/C=C/c2ccc(O)c(O)c2)c1` are 13 µM, 6.6 µM and > 30 µM.
With `COc1cccc(CCc2ccc(N3C(=O)c4c(Cl)c(Cl)c(Cl)c(Cl)c4C3=O)cc2)c1`, the half-inhibitory concentration (IC50) in experiment [2] is 65 µM; in experiment [3], 6.9 µM; in experiment [4] it was > 30 µM.
In the same order, the values of `O=C1c2ccccc2C(=O)N1c1ccccc1CCc1ccc(O)c(O)c1` are > 100 µM, 9.8 µM and > 30 µM.
In the same order, the values of `O=C1c2c(Cl)c(Cl)c(Cl)c(Cl)c2C(=O)N1c1cccc(CCc2ccc(O)cc2)c1` are > 100 µM, 3.7 µM and > 30 µM.
In the same order, the values of `COc1cccc(CCc2ccc(N3C(=O)c4ccccc4C3=O)cc2)c1` are > 100 µM, 2.4 µM and 3.5 µM.
Consider `O=C1c2c(Cl)c(Cl)c(Cl)c(Cl)c2C(=O)N1c1ccc(CCc2ccc(O)c(O)c2)cc1`, for which the values for the concentration for half-maximal inhibition (IC50) in experiment [2], in experiment [3] and in experiment [4] were > 100 µM, 5.1 µM and > 30 µM, respectively.
In the same order, the values of `O=C1c2c(Cl)c(Cl)c(Cl)c(Cl)c2C(=O)N1c1cccc(CCc2ccccc2)c1` are > 100 µM, > 30 µM and > 30 µM.
In the same order, the values of `COc1ccc(CCc2cccc(N3C(=O)c4c(Cl)c(Cl)c(Cl)c(Cl)c4C3=O)c2)cc1` are 49 µM, 5.5 µM and > 30 µM.
Consider `O=C1c2c(Cl)c(Cl)c(Cl)c(Cl)c2C(=O)N1c1ccc(CCc2cccc(O)c2)cc1`, for which the figures for the IC50 in experiment [2], in experiment [3] and in experiment [4] were 21 µM, 3.9 µM and > 30 µM, respectively.
Consider `O=C1c2c(Cl)c(Cl)c(Cl)c(Cl)c2C(=O)N1c1ccc(CCc2ccccc2)cc1`, for which the half-inhibitory concentration (IC50) was 17 µM in experiment [2], > 30 µM in experiment [3] and > 30 µM in experiment [4].
For `c1cc2cc(c1)Oc1ccc(cc1)CCc1ccccc1-c1ccc(cc1)CC2`, in experiment [1], the Selectivity ratio worked out at 11.
Regarding `O=C1c2c(Cl)c(Cl)c(Cl)c(Cl)c2C(=O)N1c1ccc(/C=C/c2ccc(O)c(O)c2)cc1`, the values for the IC50 in experiment [2], in experiment [3] and in experiment [4] were > 100 µM, 2.7 µM and > 30 µM, respectively.
As to `O=C1c2ccccc2C(=O)N1c1ccc(/C=C/c2ccc(O)c(O)c2)cc1`, the figures for the half-maximal inhibitory concentration (IC50) in experiment [2], in experiment [3] and in experiment [4] were > 100 µM, 1.6 µM and > 1 µM, respectively.
In the case of `O=C1c2c(Cl)c(Cl)c(Cl)c(Cl)c2C(=O)N1c1cccc(CCc2cccc(O)c2)c1`, the 50% inhibitory concentration (IC50) in experiment [2] is 50 µM; in experiment [3] it was 2.6 µM; in experiment [4], > 30 µM.
Regarding `O=C1c2ccccc2C(=O)N1c1cccc(CCc2ccccc2)c1`, the IC50 in experiment [2] is > 100 µM.
On the same count and under the same terms, for `COc1ccc(CCc2ccccc2N2C(=O)c3ccccc3C2=O)cc1OC` the value was > 100 µM.
As for `COc1ccc(CCc2ccccc2N2C(=O)c3c(Cl)c(Cl)c(Cl)c(Cl)c3C2=O)cc1OC`, the IC50 in experiment [2] was > 100 µM; in experiment [3] it was 6.1 µM; in experiment [4], 7.7 µM.
In the same order, the values of `O=C1c2ccccc2C(=O)N1c1ccc(CCc2ccc(O)c(O)c2)cc1` are > 100 µM, 1.7 µM and > 3 µM.
With `COc1ccc(CCc2ccc(N3C(=O)c4ccccc4C3=O)cc2)cc1OC`, the half-inhibitory concentration (IC50) in experiment [2] was > 100 µM; in experiment [3], 4.8 µM; in experiment [4], 4.3 µM.
In the same order, the values of `COc1ccc(/C=C/c2cccc(N3C(=O)c4c(Cl)c(Cl)c(Cl)c(Cl)c4C3=O)c2)cc1OC` are 27 µM, > 30 µM and > 30 µM.
In the same order, the values of `O=C1c2c(Cl)c(Cl)c(Cl)c(Cl)c2C(=O)N1c1cccc(CCc2ccc(O)c(O)c2)c1` are 23 µM, 6.3 µM and 21 µM.
In the same order, the values of `COc1cccc(CCc2cccc(N3C(=O)c4c(Cl)c(Cl)c(Cl)c(Cl)c4C3=O)c2)c1` are 69 µM, 4.2 µM and > 30 µM.
